Compound activity (PubChem)
proCasp3 act – activates human procaspase-3. recombinant procaspase-3 D3A, Ac-DEVD-pNA absorbance 405 nm. activation, % at 8.5 µM. 330,000 compounds, 0.11% hits. AID 463141;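 active means activation above the mean of all tested compounds plus 3 SD, cut at about 21% in these data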;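 further: 0% = DMSO alone and 100% = DMSO wells spiked with extra 5 µM PC-3 D3A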
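Assay system: Autoprocessing-dead procaspase-3 D3A mutant enzyme; also added: Ac-DEVD-pNA; doses: one concentration, 8.5 µM nominal, 0.8% DMSO; times: 1 h compound preincubation, 2 h substrate hydrolysis at 25 °C; technique: 405 nm absorbance of p-nitroaniline, reads at 0 and 120 min; measure: % activation between DMSO and enzyme-spiked controls; repeats: single replicate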
proCasp7 act – activates human procaspase-7, counter-screen for procaspase-3 activators. AID 463210. P55210. activation, % at 8.5 µM. recombinant procaspase-7, Ac-DEVD-pNA absorbance 405 nm; D23A/D198A/D206A triple mutant, cannot self-cleave; scale: DMSO 0, 5 µM enzyme 100. 330,000 compounds, 0.093% hits;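 active means percent activation above the screen-wide mean plus 3 SD, cut at about 25% in these data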
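System: Uncleavable procaspase-7 mutant enzyme; Amount: 2 µM procaspase-7 mutant as dispensed; Schedule: 1 h compound preincubation, 2 h substrate cleavage, 25 °C; Measured by: 405 nm absorbance of p-nitroaniline; Evaluation: percent activation from buffer-corrected 0–120 min absorbance change; Control set: low DMSO alone, high DMSO plus 5 µM PC-7.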
CaV13 FRET inh – Primary screen for inhibitors of IQ motif and Ca2+-dependent inactivation inhibitor domain binding in CACNA1D, Förster resonance energy transfer in living cells, …; HEK cells, CFP/YFP FRET ICDI-IQ, plate reader, 10 min; percent FRET-ratio fall versus neutral wells; inhibition, % at 12.3 µM; 340,000 compounds, 0.098% hits;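 active means mean replicate inhibition of at least 30% and at least 1% of replicates passing that level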;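 further: 0% = median of the neutral control wells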
T cell HTS – T cell immune modulation candidate. 2C CD8+ T cell-vesicle binding, flow cytometry; stronger effect = lower value. response (vesicle binding), % at 7 µM. 330,000 compounds, 0.068% hits. AID 2052;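 active means response, share of CD8 T cells binding vesicles, and their 90th percentile fluorescence all below set limits, cut at about 80% in these data, passing the limit was not always enough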;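 further: values below 100% mean blocked vesicle binding to the CD8+ T cells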
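Assay system: 2C TCR transgenic mouse naive CD8+ T cells, MACS-purified | Read-out: CD8+ gate FL2 mean fluorescence as % of same-row positive control | Signal: High-throughput flow cytometry with anti-B7-1 and anti-CD8 staining | Timing: Binding step 1.5 h, 37 °C, antibody labelling 20 min, ice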
GRK2 aptamer HTS – blocks RNA aptamer binding to human GRK2. 330,000 compounds, 0.59% hits. AID 488847. P25098. inhibition of aptamer binding, % at 10 µM. bead flow cytometry, FAM-aptamer displacement from GRK2;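 active means inhibition of aptamer binding above 40%, roughly 3 SD of noise, on plates passing a quality check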;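 further: median bead fluorescence of bound FAM aptamer so fluorescent compounds give negative values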
Target sequence (P25098 whole entry, looked up): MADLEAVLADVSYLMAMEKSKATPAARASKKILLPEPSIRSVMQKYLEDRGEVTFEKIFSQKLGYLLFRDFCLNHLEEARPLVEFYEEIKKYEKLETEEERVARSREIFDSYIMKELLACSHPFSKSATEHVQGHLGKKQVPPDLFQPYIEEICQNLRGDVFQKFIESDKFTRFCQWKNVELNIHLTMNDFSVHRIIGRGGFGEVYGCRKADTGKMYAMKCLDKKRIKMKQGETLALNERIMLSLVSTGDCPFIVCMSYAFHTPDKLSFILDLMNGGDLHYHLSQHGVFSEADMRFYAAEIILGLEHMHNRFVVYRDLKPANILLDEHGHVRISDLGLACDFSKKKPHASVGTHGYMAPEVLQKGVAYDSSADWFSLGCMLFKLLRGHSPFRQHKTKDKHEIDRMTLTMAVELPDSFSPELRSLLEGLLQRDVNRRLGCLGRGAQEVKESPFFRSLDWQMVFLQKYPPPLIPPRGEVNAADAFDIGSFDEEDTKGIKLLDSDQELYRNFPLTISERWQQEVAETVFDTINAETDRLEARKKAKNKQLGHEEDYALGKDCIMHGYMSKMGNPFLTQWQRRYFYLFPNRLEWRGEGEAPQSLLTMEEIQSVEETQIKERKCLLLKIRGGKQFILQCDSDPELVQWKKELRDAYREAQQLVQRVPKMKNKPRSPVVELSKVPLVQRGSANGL
aDG glyco up – alpha-DG glycosylation activation | activation, % at 10 µM | 360,000 compounds, 0.22% hits | Pro5-aDG cells, alpha-DG glycosylation AlphaScreen (IIH6); 0% Pro5, 100% B10-LARGE cell signal;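 active means activation of at least 8% versus controls, or a plate z-score of at least 8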;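 further: Pro5 are CHO cells carrying HIG-tagged alpha-DG that lacks glycosylation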
GRK2 inh confirm – confirmation of human GRK2 inhibitors displacing RNA aptamer. shares compounds with GRK2 aptamer HTS. bead-bound GRK2, FAM-aptamer displacement, flow cytometry. aptamer displacement, % at 10 µM. 2,000 compounds, 4% hits;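 active means aptamer displacement above 40%, near three times the noise of non-fluorescent compounds, on plates passing quality checks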;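 further: negative values mostly reflect intrinsic compound fluorescence rather than true enhancement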
FAM quench CP1 – aptamer fluorescence quenching in GRK2 counter-screen | shares compounds with GRK2 aptamer HTS | Carboxyfluorescein RNA aptamer on beads, flow cytometry quenching; stronger effect = lower value | fluorescence response (% of DMSO), % at 10 µM | 2,000 tested, under 10 active | AID 504580;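 active means compounds that quench the bead-bound fluorescent RNA probe, cutting fluorescence to under half of the solvent control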;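 further: counterscreen run without GRK2 so only probe quenching by compound is measured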
GRK2 confirm 2 – confirmation of human GRK2 inhibitors binding RNA aptamer site; shares compounds with GRK2 aptamer HTS; bead-bound GRK2, FAM-aptamer displacement, flow cytometry; inhibition of aptamer binding, % at 10 µM; 360 tested, under 10 active; AID 504782;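 active means inhibition of aptamer binding above 40%, about triple the noise seen with nonglowing compounds, on plates passing quality control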;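 further: negative values mostly come from compounds that fluoresce themselves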
FAM quench CP2 – quenches fluorescent RNA aptamer, GRK2 hit artifact. shares compounds with GRK2 aptamer HTS. carboxyfluorescein RNA aptamer beads, flow cytometry quenching; stronger effect = lower value. AID 588494. fluorescence response vs DMSO, % at 10 µM. 360 tested, under 10 active;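 active means response vs DMSO under 50%, meaning signal dropped by over half, treated as fluorescence quencher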;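 further: labelled aptamer on streptavidin beads without GRK2 as a quench counter-screen; 100% = bead fluorescence of DMSO wells and lower means quenching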
Numbers without * were called inactive; i = inactive; . = not tested or not shown. Compounds with a hit are over-represented: about 1.1% of the library has one in this group of screens.

SMILES	proCasp3 act	proCasp7 act	CaV13 FRET inh	T cell HTS	GRK2 aptamer HTS	aDG glyco up	GRK2 inh confirm	FAM quench CP1	others
CCOC(=O)C1=CCN(S(=O)(=O)c2ccc(Br)cc2)C1c1ccc(F)cc1 (stereo not drawn)	.	.	-2	.	.	.	.	.
COc1ccc(NC(=S)NCc2cccs2)cc1	-4	9	-4	198	62*	0	0	110
CCOC(=O)c1sc(N/N=C/c2ccc(N(C)C)cc2)nc1C	-23	-18	-20	264	2	0	.	.
CCOc1ccc(N(CC(=O)NN=C2CCN(C)CC2)S(=O)(=O)c2ccc(Br)cc2)cc1	.	.	-6	295	0	0	.	.
COc1ccc(CCNC(=S)NCc2ccc(Cl)c(Cl)c2)cc1OC	6	0	-4	378	2	0	.	.
COc1ccc(/C=C(\NC(=O)c2ccc(OC)cc2)C(=O)Nc2ccc(C(=O)O)cc2)cc1	.	.	-18	188	1	0	.	.
C=C1CCN(c2ccc(C(=O)NCCC)cc2[N+](=O)[O-])CC1	3	-6	-10	642	2	0	.	.
COc1cc(NC(=S)NC(C)(C)C)c(OC)cc1Cl	-7	-11	-6	360	0	1	.	.
O=C(C[n+]1cnn(CC(=O)c2ccc(Cl)cc2Cl)c1)c1ccc([N+](=O)[O-])cc1	-9	-7	-2	150	59*	0	-23	97
CCCCS(=O)(=O)N1C2=NC(C(=O)OCC)=C(C(=O)OCC)C3N(Cc4ccc(Br)cc4)c4ccccc4[C@]23C[C@H]1C(=O)OC (stereo partly drawn)	.	.	-10	.	.	.	.	.
Nc1[nH]c(C(=O)c2ccccc2)c(-c2ccc(Cl)c(F)c2)c1C(=O)c1c[nH]c2ccccc12	.	.	-17	.	.	.	.	.
Cc1oc(-c2cccc(Cl)c2)nc1CS(=O)(=O)CC(=O)NC1CCCC1	-3	11	-2	237	67*	0	-2	96
COc1ccc(NC(=S)NNc2ccc(S(=O)(=O)Nc3ccccc3C(=O)O)cc2[N+](=O)[O-])cc1	-7	-29	-16	981	48*	0	4	99
CC1Cc2ccccc2N1S(=O)(=O)c1cccc(C(=O)N2CCCCC2)c1 (stereo not drawn)	.	.	-6	.	.	0	.	.
Cc1nn(Cc2c(F)c(F)c(F)c(F)c2F)c(C)c1NC(=O)c1ccc(COc2ccccc2Cl)o1	-4	0	-9	490	2	2	2	99
O=C(Oc1cccc2ccccc12)c1ccccc1	.	.	.	.	.	0	.	.
COC(=O)c1ccc(NC(=O)c2ccc3nccnc3c2)cc1	3	2	-3	i	2	0	.	.
CC(=O)COC(=O)c1cccc(N2C(=O)C3C4C=CC(C4)C3C2=O)c1 (stereo not drawn)	5	-2	-2	136	80*	0	2	104
CCN(c1cccc(C)c1)S(=O)(=O)c1ccc2c3c(cccc13)C(=O)N2	-26	-3	-5	225	0	0	.	.
N#Cc1c(-c2ccccc2)cc(-c2ccccc2)[nH]c1=O	-11	5	-20	283	60*	0	.	.	GRK2 confirm 2=4;FAM quench CP2=100
